In the library only some 2.8% were active in any assay of this set; here they are far more common.
NPY Y1 blocker: NPY-Y1 receptor antagonists, primary screen, cell-based. Neuropeptide Y receptor type 1 (Homo sapiens), P25929. HEK293-CNG Y1 cells, membrane potential fluorescence; NPY at EC95, then isoproterenol. inhibition, % at 3.6 µM. hit rate 1% among 200,000;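 active = inhibition above the campaign mean inhibition of all tested compounds plus 3 SD, cut at about 20% in these data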;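 also: 0% = DMSO wells given NPY plus isoproterenol and 100% = isoproterenol alone without NPY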
Target sequence (P25929 whole entry, looked up): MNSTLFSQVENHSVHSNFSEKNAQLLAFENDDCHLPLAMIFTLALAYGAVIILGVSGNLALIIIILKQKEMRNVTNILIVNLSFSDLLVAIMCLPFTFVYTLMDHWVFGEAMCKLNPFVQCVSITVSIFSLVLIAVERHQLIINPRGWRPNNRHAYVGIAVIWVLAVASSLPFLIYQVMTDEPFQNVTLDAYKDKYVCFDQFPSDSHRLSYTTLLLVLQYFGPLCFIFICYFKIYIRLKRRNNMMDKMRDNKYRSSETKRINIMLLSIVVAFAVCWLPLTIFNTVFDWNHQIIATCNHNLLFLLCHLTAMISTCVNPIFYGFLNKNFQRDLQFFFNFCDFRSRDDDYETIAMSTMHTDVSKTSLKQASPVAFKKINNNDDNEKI
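Benchmarks – high control isoproterenol alone, low control NPY with isoproterenol · Material – HEK293 Y1/CNG channel cell line · Times – dye 3 h, compound 60 min room temperature, stimulation 45 min · Probe or stimulus – NPY (25 nM), isoproterenol (1 µM), Ro 20-1724 (25 µM) · Evaluation – % inhibition of NPY effect · Signal – fluorescence, membrane potential probe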
NPY2 pot ag: NPY-Y2 potentiators or agonists, primary screen, cell-based; hit rate 0.45% among 220,000; Neuropeptide Y receptor type 2 (Homo sapiens), P49146; AID 1359, 2008; activation, % at 3.6 µM; cells expressing NPY-Y2, potentiator/agonist read-out; in the data active = activation above about 27%;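 also: cells stimulated with NPY near EC25 plus isoproterenol at EC100; 0% = vehicle plus submaximal agonist and 100% = vehicle plus saturating agonist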
NPY-Y2 antag: NPY-Y2 receptor antagonists, primary screen, cell-based. AID 793, 2007. inhibition, % at 2.7 µM. Neuropeptide Y receptor type 2 (Homo sapiens), P49146. hit rate 0.99% among 140,000. NPY-Y2 expressing cells, antagonist mode;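 also: 0% = vehicle with agonist challenge and 100% = reference antagonist with challenge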
EP2 antag: human EP2 receptor antagonists, primary screen, TR-FRET cAMP, C6 glioma cells | C6 glioma cells expressing human EP2; cells stimulated with saturating PGE2 | inhibition, % at 25 µM | hit rate 0.52% among 260,000;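 active = percent inhibition above 40 after rounding to a whole number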;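 also: rat C6 glioma host cells with rolipram phosphodiesterase inhibitor present; the protocol text gives 20 µM as final concentration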
NPY1 pot ag: NPY-Y1 receptor potentiators or agonists, primary screen, cell-based; activation, % at 3.6 µM; Neuropeptide Y receptor type 1 (Homo sapiens), P25929; AID 1304, 2008; NPY-Y1 expressing cells, potentiator/agonist activation; hit rate 0.37% among 220,000; in the data active = activation above about 33%, passing the limit was not always enough;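 also: cells stimulated with NPY at EC10 then isoproterenol at EC100; 0% = low agonist plus stimulus and 100% = saturating agonist plus stimulus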
EP2 modulator: EP2 receptor modulators, cAMP readout, primary screen, cell-based, HTRF cAMP, PGE2 stimulation; EP2-expressing cells, cAMP HTRF FRET, PGE2 co-stimulation; induction, % at 25 µM; hit rate 0.83% among 260,000;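 active = compounds whose cAMP rise, as percent of the full-agonist control response, exceeds 60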;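 also: rat C6 glioma line stably carrying human EP2 under a CMV promoter; the protocol text gives 20 µM as final concentration; 100% = response of wells given 1 µM PGE2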
NPY-Y1 ant conf: NPY-Y1 receptor antagonists, retest of hits, confirmation, HEK293-CNG cells, membrane potential fluorescence, triplicate | hit rate 21% among 1,200 | cAMP; NPY challenge against isoproterenol-raised cAMP | shares compounds with NPY Y1 blocker | inhibition, % at 3.6 µM; in the data active = inhibition above about 20%;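 also: 0% = vehicle with agonist plus stimulus and 100% = stimulus alone without agonist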
NPY-Y2 antag ct: NPY-Y2 receptor antagonists, selectivity check, confirmation, counter-screen for NPY-Y1 antagonist project, HEK293-CNG cells, membrane potential fluorescence, triplicate; inhibition, % at 3.6 µM; shares compounds with NPY Y1 blocker; hit rate 28% among 1,200; antagonism; cells given NPY, then isoproterenol;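 also: 0% = DMSO with agonist challenge and 100% = reference antagonist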
NPY-Y1 pot conf: NPY-Y1 potentiators or agonists, confirmation, cell-based; shares compounds with NPY1 pot ag; cell-based NPY-Y1 potentiator/agonist assay; activation, % at 3.6 µM; hit rate 20% among 280; AID 1546, 2009; in the data active = activation above about 45%;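 also: cells challenged with NPY at its EC10 plus isoproterenol stimulus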
NPY-Y2 counter: NPY-Y2 potentiators or agonists, counter-screen for NPY-Y1 potentiator project, cell-based, fluorescence; shares compounds with NPY1 pot ag; HEK293-CNG cells, membrane-potential fluorescence (FLIPR), 1536-well; activation, % at 3.6 µM; hit rate 20% among 280; in the data active = activation above about 33%
NPY-Y1 agonist: NPY-Y1 direct agonists without NPY, confirmation, counter-screen for NPY-Y1 potentiator project, cell-based, fluorescence | shares compounds with NPY1 pot ag | HEK293 Y1-CNGC, membrane potential fluorescence, agonist mode | activation, % at 3.6 µM | hit rate 50% among 280;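 active = percent activation above the mean of DMSO-only control wells plus 3 SD of those wells, cut at about 18% in these data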;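 also: cells challenged with isoproterenol plus Ro 20-1724 with no NPY in test wells; Y1 agonism lowers isoproterenol-driven cAMP and reduces probe fluorescence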
NPY-Y2 ag: NPY-Y2 direct agonists without NPY, counter-screen for NPY-Y1 potentiator project, cell-based, fluorescence | HEK293 Y2-CNGC, membrane potential fluorescence, agonist mode | activation, % at 3.6 µM | shares compounds with NPY1 pot ag | hit rate 67% among 280;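 active = activation above the solvent-only control wells' mean plus 3 SD, cut at about 11% in these data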;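 also: 0% = DMSO with isoproterenol and 100% = 40 nM NPY maximal response; agonism lowers cAMP so well fluorescence drops in active wells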
CNGC counter: CNGC cAMP sensor activity inhibitors, counter-screen for NPY-Y1 potentiator/agonist project, cell-based, HEK293-CNG parental, membrane potential fluorescence, Y1 set; shares compounds with NPY1 pot ag; hit rate 42% among 280; isoproterenol cAMP; inhibition, % at 3.6 µM; AID 1704, 2009;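 active = inhibition above the mean of stimulated solvent-only control wells plus 3 SD, cut at about 22% in these data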;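 also: 0% = isoproterenol-stimulated DMSO wells and 100% = unstimulated DMSO wells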
* marks the source's active call; other numbers are inactive results; . = no result shown. Rule as the data show it, unless noted: active = inhibition above about 17%; inactive = the rest.

SMILES	NPY Y1 blocker	NPY2 pot ag	NPY-Y2 antag	EP2 antag	NPY1 pot ag	EP2 modulator	NPY-Y1 pot conf	NPY-Y2 counter	NPY-Y1 agonist	NPY-Y2 ag	CNGC counter	others
COc1ccc2cc(C)c3nn(CC(=O)N4CCN(C(C)=O)CC4)c(=O)n3c2c1	.	.	.	.	.	3	.	.	.	.	.
C=CCn1c(=O)/c(=C2/Sc3ccccc3N2C)s/c1=C1\C(=O)N(C)C(=S)N1C	.	.	.	10	.	9	.	.	.	.	.
Cc1cccc(Cn2c(NC3CCCC3)nc3c2c(=O)[nH]c(=O)n3C)c1	.	.	.	14	.	-13	.	.	.	.	.
COC(=O)CCN1C(=O)/C(=C/c2cc(OC)c(OC)c(OC)c2)SC1=S	.	.	.	8	.	17	.	.	.	.	.
CCOC(=O)C1=C(C)NC2=C(C(=O)CCC2)C1c1cn(Cc2ccc(Cl)cc2Cl)nc1-c1ccccc1 (centres undefined)	35*	-16	12	.	-46	3	.	.	.	.	.	NPY-Y1 ant conf=30*;NPY-Y2 antag ct=39*
COc1ccc(/C(C)=N/NC(=O)c2ccccc2OCc2ccccc2)c(OC)c1	15	-40	.	6	-32	-21	.	.	.	.	.
COc1ccccc1Oc1ccc2c(c1)C(=O)N(c1cccc3ncccc13)C2=O	-1	24	1	4	43*	-30	1	12	1	-5	-13
Cc1cc2cc(CN(CCO)C(=O)c3ccccc3)c(=O)[nH]c2cc1C	.	.	.	11	.	4	.	.	.	.	.
CCc1ccc2[nH]c(=O)c(CN(CCCN3CCOCC3)C(=S)NC)cc2c1	.	.	.	11	.	-16	.	.	.	.	.
CC(=O)OC1COC(OC2C(O)C(C)OC(OC3C(OC4CCC5(C)C(CCC6(C)C5CC=C5C7CC(C)(C)CCC7(C(=O)O)CCC56C)C4(C)CO)OCC(O)C3O)C2O)C(O)C1OC(C)=O (centres undefined)	23*	7	.	14	60*	-1	83*	68*	58*	62*	47*	NPY-Y1 ant conf=22*;NPY-Y2 antag ct=12
CCCCn1nnc(NC(=O)C(c2ccccc2)c2ccccc2)n1	2	-17	.	4	64*	-27	-8	-5	-2	7	0
CCCCOc1cccc(OCCCC)c1C(=O)Nc1cc(C)on1	51*	-10	11	7	-55	52	.	.	.	.	.	NPY-Y1 ant conf=22*;NPY-Y2 antag ct=8
Cc1nc(-n2ncc(C#N)c2N)c2c3c(sc2n1)CCC3	14	-2	1	2	-5	28	.	.	.	.	.
O=C(O)c1ccc(C(=O)c2ccccc2)c(C(=O)O)c1	.	.	.	5	.	12	.	.	.	.	.
COc1cc2c3c(c1)c(N=NC(N)=S)c(O)n3C(C)(C)C=C2C	.	24	.	5	55*	18	74*	61*	47*	60*	54*
CC1CC(C)CN(CCCNC(=O)c2cc3c(=O)[nH]c4ccccc4c3n2C)C1 (centres undefined)	-5	21	.	3	41*	-15	20	20	26*	19*	9
COc1ccc(/C=N/NC(=O)c2ccccc2OCc2ccccc2)c(OC)c1	25*	-64	.	4	-41	41	.	.	.	.	.	NPY-Y1 ant conf=7;NPY-Y2 antag ct=15
Cc1cccc(Nc2c(-c3ccc(O)cc3)nc3ncccn23)c1	-3	29	.	5	40*	-39	32	29	16	31*	23*
CN(C)S(=O)(=O)c1ccc(S(=O)(=O)N(Cc2ccco2)Cc2ccccc2Cl)cc1	-10	20	12	10	38*	-4	0	-3	-8	0	-14
COc1cccc(C2NC(=O)NC3=C2C(=O)N(CCN2CCCCC2)C3)c1 (centres undefined)	.	.	.	6	.	-40	.	.	.	.	.
N#C/C(=C(/O)c1ccc([N+](=O)[O-])s1)c1nc2ccccc2[nH]1	.	27	.	2	48*	-36	15	22	2	28*	-6
O=C1N(C2CCCC2)C[C@@H]2C[C@@H](c3cn[nH]c3-c3ccc(Cl)cc3)N3CCC[C@@]123	-7	4	.	8	39*	20	49*	25	32*	31*	42*
CC1CCC(C(C)C)C(OCC(O)CN2CCCC(C)C2)C1 (centres undefined)	28*	12	.	5	47*	-8	5	5	8	14*	-13	NPY-Y1 ant conf=27*;NPY-Y2 antag ct=21*
CC(C)Cn1nnc2c(=O)oc3ccccc3c21	1	14	0	.	60*	-43	38	24	25*	23*	22*
Cc1ccccc1NC(=O)c1sc2nc3c(c(-c4ccco4)c2c1N)CCCC3	24*	-1	2	12	-8	20	.	.	.	.	.	NPY-Y1 ant conf=2;NPY-Y2 antag ct=4
Cc1cc(C)c(/C([O-])=C(/C(=S)Nc2ccc(SC(F)F)cc2)[n+]2ccccc2)cc1C	1	27	.	6	40*	7	69*	47*	52*	52*	56*
